# Source: PubChem BioAssay
# Shown are actives, neighbours in structure and some others; about 1.9% of the full set was active somewhere.
# NPY-Y1 PAM-ag = potentiators or agonists of human neuropeptide Y receptor Y1; P25929; NPY-Y1 expressing cells, potentiator/agonist activation; activation, % at 3.6 µM; 0.37% of 220,000 active; in the data active = activation above about 33%, passing the limit was not always enough;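 note: cells stimulated with NPY at EC10 then isoproterenol at EC100; 0% = low agonist plus stimulus and 100% = saturating agonist plus stimulus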
# Target sequence (P25929 whole entry, looked up): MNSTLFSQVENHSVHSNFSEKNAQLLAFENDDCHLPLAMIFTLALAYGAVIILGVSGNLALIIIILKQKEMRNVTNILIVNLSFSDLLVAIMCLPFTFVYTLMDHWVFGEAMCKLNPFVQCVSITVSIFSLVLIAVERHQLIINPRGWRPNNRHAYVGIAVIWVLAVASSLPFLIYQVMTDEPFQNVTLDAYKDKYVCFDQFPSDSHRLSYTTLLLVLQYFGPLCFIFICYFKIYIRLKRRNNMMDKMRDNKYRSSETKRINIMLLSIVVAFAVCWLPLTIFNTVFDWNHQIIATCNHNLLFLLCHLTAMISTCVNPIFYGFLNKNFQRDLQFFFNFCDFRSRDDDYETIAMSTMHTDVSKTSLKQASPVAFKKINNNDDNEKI
# NPY-Y1 antag = NPY-Y1 (human) receptor antagonism | P25929 | HEK293-CNG Y1 cells, membrane potential fluorescence; NPY at EC95, then isoproterenol | inhibition, % at 3.6 µM | 1% of 200,000 active | AID 1040;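 active = inhibition above the campaign mean inhibition of all tested compounds plus 3 SD, cut at about 20% in these data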;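 note: 0% = DMSO wells given NPY plus isoproterenol and 100% = isoproterenol alone without NPY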
#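 material = HEK293 cells with Y1 receptor plus CNG channel | also added = NPY 25 nM then isoproterenol 1 µM plus Ro 20-1724 25 µM | schedule = dye 3 h, compound 60 min room temperature, stimulation 45 min | measured by = membrane potential fluorescence | benchmarks = high control isoproterenol alone, low control NPY with isoproterenol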
# NPY Y2 blocker = antagonists of human neuropeptide Y receptor Y2; AID 793; NPY-Y2 expressing cells, antagonist mode; 0.99% of 140,000 active; inhibition, % at 2.7 µM; in the data active = inhibition above about 17%;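 note: 0% = vehicle with agonist challenge and 100% = reference antagonist with challenge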
# Target sequence (P49146 whole entry, looked up): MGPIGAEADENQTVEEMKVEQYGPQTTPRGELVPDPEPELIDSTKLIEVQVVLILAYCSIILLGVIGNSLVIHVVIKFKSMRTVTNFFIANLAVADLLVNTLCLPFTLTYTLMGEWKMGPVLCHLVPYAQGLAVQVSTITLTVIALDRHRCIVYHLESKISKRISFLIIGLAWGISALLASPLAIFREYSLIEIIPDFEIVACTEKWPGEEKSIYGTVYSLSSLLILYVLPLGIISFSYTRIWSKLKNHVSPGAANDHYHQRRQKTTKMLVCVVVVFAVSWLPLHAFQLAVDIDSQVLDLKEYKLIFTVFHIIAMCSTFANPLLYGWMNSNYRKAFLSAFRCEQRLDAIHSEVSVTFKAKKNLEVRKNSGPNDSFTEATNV
# NPY-Y2 PAM-ag = human NPY-Y2 potentiation or agonism, primary screen; P49146; 0.45% of 220,000 active; AID 1359; activation, % at 3.6 µM; cells expressing NPY-Y2, potentiator/agonist read-out; in the data active = activation above about 27%;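 note: cells stimulated with NPY near EC25 plus isoproterenol at EC100; 0% = vehicle plus submaximal agonist and 100% = vehicle plus saturating agonist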
# NPY1 antag ctr = counter-screen for NPY-Y2 antagonists: human NPY-Y1 antagonism. shares compounds with NPY Y2 blocker. cell-based NPY-Y1 antagonism counterscreen. inhibition, % at 3.6 µM. 19% of 710 active;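 note: cells challenged with NPY then isoproterenol with cAMP sensed through a CNG channel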
# NPY2 antag conf = confirmation of human neuropeptide Y receptor Y2 antagonists | shares compounds with NPY Y2 blocker | HEK293 NPY-Y2 CNG channel, membrane potential fluorescence | inhibition, % at 2.8 µM | 32% of 710 active | AID 1257;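 active = mean inhibition of triplicate wells above the hit cutoff set in the primary screen, cut at about 17% in these data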;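 note: 0% = DMSO with NPY challenge and 100% = BIIE0246 high control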
# NPY-Y1 ant conf = human NPY-Y1 antagonism, confirmation; shares compounds with NPY-Y1 antag; HEK293-CNG NPY-Y1, membrane potential fluorescence, cAMP; NPY challenge against isoproterenol-raised cAMP; inhibition, % at 3.6 µM; 21% of 1,200 active; AID 1254;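 note: 0% = vehicle with agonist plus stimulus and 100% = stimulus alone without agonist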
# NPY2 antag ctr = human NPY-Y2 antagonism in NPY-Y1 counter-screen; HEK293 NPY-Y2 CNG membrane potential fluorescence; cells given NPY, then isoproterenol; inhibition, % at 3.6 µM; 28% of 1,200 active; shares compounds with NPY-Y1 antag; in the data active = inhibition above about 17%;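 note: 0% = DMSO with agonist challenge and 100% = reference antagonist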
# NPY-Y2 pot conf = confirmation of human NPY-Y2 receptor potentiators or agonists | activation, % at 3.6 µM | shares compounds with NPY-Y2 PAM-ag | cell-based NPY-Y2 potentiator/agonist assay | 20% of 450 active; in the data active = activation above about 33%
# NPY-Y1 potentiator = NPY-Y1 potentiation or agonism as NPY-Y2 counter-screen; activation, % at 3.6 µM; AID 1651; shares compounds with NPY-Y2 PAM-ag; 20% of 450 active; Y1 HEK293-CNG cells, membrane potential fluorescence; in the data active = activation above about 45%;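 note: cells stimulated with submaximal NPY then isoproterenol with phosphodiesterase inhibitor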
# NPY-Y1 ag 2 = counter-screen for NPY-Y2 potentiators: agonists of human NPY-Y1 | activation, % at 3.6 µM | 37% of 450 active | AID 1702 | HEK293 Y1-CNGC, membrane potential fluorescence, agonism | shares compounds with NPY-Y2 PAM-ag;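 active = activation above the mean of DMSO-only control wells plus 3 SD, cut at about 18% in these data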;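 note: cells stimulated with 1 µM isoproterenol plus the PDE inhibitor Ro 20-1724; 0% = isoproterenol with DMSO and no NPY and 100% = 40 nM NPY; Y1 agonists lower the membrane potential dye signal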
# CNGC inh = cyclic nucleotide gated channel inhibition as counter-screen | 32% of 450 active | HEK293-CNG parental, isoproterenol cAMP, membrane potential fluorescence | inhibition, % at 3.6 µM | AID 1703 | shares compounds with NPY-Y2 PAM-ag;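 active = inhibition above the control-well mean plus 3 SD of those wells, cut at about 22% in these data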;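 note: 0% = DMSO with isoproterenol and 100% = DMSO without isoproterenol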
# NPY-Y2 ag 2 = activates human NPY-Y2 receptor in potentiator counter-screen | 56% of 450 active | HEK293 Y2/CNGC cells, membrane potential fluorescence, agonist mode | shares compounds with NPY-Y2 PAM-ag | activation, % at 3.6 µM;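 active = activation above the mean of solvent-only control wells plus 3 SD, cut at about 10% in these data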;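 note: cells stimulated by isoproterenol with no NPY added so direct agonism is tested; 0% = DMSO with isoproterenol alone and 100% = NPY at EC100 plus isoproterenol; agonism lowers probe fluorescence through less cAMP and CNG channel opening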
# Starred values were filed as active, the others as inactive; / = no result shown. Cut-off read from the data, not from the text of the source, unless noted: active = inhibition above about 20%; inactive = the rest.
SMILES,NPY-Y1 PAM-ag,NPY-Y1 antag,NPY Y2 blocker,NPY-Y2 PAM-ag,NPY1 antag ctr,NPY2 antag conf,others
CCOc1ccc(Cc2c(Cl)nc(SC)nc2N(C)C)cc1,-45,12,50*,-24,63*,50*,
COc1ccc(N(C)S(=O)(=O)c2cccc(C(=O)NC3CCCCCC3)c2)cc1,-13,39*,/,-19,/,/,NPY-Y1 ant conf=10;NPY2 antag ctr=12
Cc1cc(C)c(N=C2CCCN2Cc2ccccc2)c(C#N)c1,5,6,12,11,/,/,
CC(C)c1cc(N2CCC(=O)NC2=O)cc(C(=O)O)c1O,-1,1,0,0,/,/,
CN1CCN(c2ccccc2NC(=O)c2ccc(-c3ccc(Cl)cc3Cl)o2)CC1,-66,8,17*,-9,12,25*,
Cc1onc(-c2c(Cl)cccc2Cl)c1C(N)=O,6,-5,5,3,/,/,
C=CCN1C(=O)C(CC(=O)O)SC1=Nc1ccc(C)cc1 (stereo not given),-22,0,/,3,/,/,
COc1ccccc1-c1ccc(SCC(=O)NCCc2ccccc2)nn1,-12,1,/,-1,/,/,
CC1CCN(CCNC(=S)Nc2ccc(Cl)cc2)CC1,14,7,/,2,/,/,
C=CCNC(=O)CC(=O)N/N=C/c1cccs1,9,2,/,15,/,/,
Cc1ccc(NC(=O)C(=O)NCCOc2ccc(Cl)cc2)c(C)c1,-6,4,21*,-8,14,20*,
O=C(Nc1nc2ccccc2s1)c1cc(-c2ccco2)nc2ccccc12,-111,7,37*,-116,64*,88*,
CCc1ccc(NC(=O)COC(=O)CCc2nc3cc(S(=O)(=O)N(CC)CC)ccc3n2C)cc1,19,-6,-2,6,/,/,
CCCCOP(=O)(OCCCC)C(Nc1ccccc1)c1ccc2c(c1)OCO2 (stereo not given),-5,16,19*,-1,13,8,
CC(C)C(O)(C#CCN1CCCCCC1)c1ccccc1 (stereo not given),-1,10,/,2,/,/,
COc1cccc(-n2cn[nH]c2=S)c1,14,-2,/,6,/,/,
CCCCOC(=O)c1ccc(NC(=O)c2ccccc2OC)cc1,-33,-1,3,-14,/,/,
CCCCN1C(=O)C(=O)N(CC(=O)NC2CCCc3ccccc32)C1=O (stereo not given),-25,-1,/,-15,/,/,
CCN(CC)C(=O)CSc1nc(-c2cccs2)cc(-c2cccs2)c1C#N,-35,5,18*,5,16,13,
Cc1nn(-c2ccccc2)c2nc(N)c(C#N)c(-c3ccc(F)cc3)c12,-29,23*,4,-18,/,/,NPY-Y1 ant conf=4;NPY2 antag ctr=16
COc1ccc(NS(=O)(=O)c2ccc(NC(=O)c3ccc(CN4CCOCC4)cc3)cc2)cc1,-4,6,/,24*,/,/,NPY-Y2 pot conf=-8;NPY-Y1 potentiator=-50;NPY-Y1 ag 2=-31;CNGC inh=-8;NPY-Y2 ag 2=-5
CC1CC(N(C(=O)c2ccccc2Cl)c2ccccc2)c2ccccc2N1 (stereo not given),3,8,18*,-13,62*,72*,
N#C/C(=N\Nc1ccc(Cl)cc1)C(N)=S,38,/,/,54*,/,/,NPY-Y2 pot conf=2;NPY-Y1 potentiator=-5;NPY-Y1 ag 2=-9;CNGC inh=-6;NPY-Y2 ag 2=3
CCC(C)(C)n1nnnc1C(c1ccccc1)N1CCN(C2CCCC2)CC1 (stereo not given),-19,8,20*,8,5,12,
CCOC(=O)N1CCC(N2C(=O)c3ccccc3C2Nc2ccc(S(=O)(=O)N(CC)CC)cc2)CC1 (stereo not given),-15,7,/,6,/,/,
SMILES,NPY-Y1 PAM-ag,NPY-Y1 antag,NPY Y2 blocker,NPY-Y2 PAM-ag,NPY1 antag ctr,NPY2 antag conf,others
Cc1ccc(NC(=S)N/N=C/c2ccc(Cl)c([N+](=O)[O-])c2)cc1,4,1,1,-16,/,/,
C/C(CCC(=O)OC[C@H]1O[C@H](C#Cc2ccccc2)C=C[C@@H]1Oc1ccc(C)cc1)=N\O[C@@H](C)CN1CCCCc2nc(C)c(C)cc21,-15,4,22*,-17,9,9,
CCCCCC(O)(CCCCC)C(=O)NNc1ccccc1,9,25*,10,-2,/,/,NPY-Y1 ant conf=11;NPY2 antag ctr=5
CCC/C=C(\CCC)C(NS(=O)(=O)c1cccc2cccnc12)c1ccc(C(=O)OC)cc1 (stereo not given),-34,-1,4,6,/,/,
CCCn1nnc(NC(=O)c2cccc(Cl)c2)n1,10,51*,2,-9,/,/,NPY-Y1 ant conf=1;NPY2 antag ctr=1
CN(C)CCCNS(=O)(=O)c1ccc(N2CCC(c3ccc(Cl)cc3)=N2)cc1,3,0,18*,7,6,14,
Cc1cccc(NC(=O)CN(c2ccc(F)cc2)S(C)(=O)=O)c1,-4,4,/,1,/,/,
O=c1[nH]c2ccc(S(=O)(=O)N3CCN(c4ccccc4F)CC3)cc2s1,-6,1,18*,2,3,11,
c1coc(CNc2nc3ccccc3n2CCN2CCOCC2)c1,7,3,2,8,/,/,
CCCN(CCC)CCNC(=O)C1CCN(Cc2nc(-c3ccc(Cl)cc3)oc2C)CC1,-54,24*,13,-27,/,/,NPY-Y1 ant conf=13;NPY2 antag ctr=28*
COc1cc(OC)cc(C(=O)NC(=S)Nc2ccc(NC(=O)c3ccco3)cc2)c1,-18,0,2,-12,/,/,
c1ccc(C(Cc2nc(-c3ccncc3)no2)c2ccccc2)cc1,38,3,23*,42*,9,4,NPY-Y2 pot conf=14;NPY-Y1 potentiator=-11;NPY-Y1 ag 2=2;CNGC inh=-9;NPY-Y2 ag 2=2
CCCCC12CN3CC(C)(CN(C1)C31C(=O)N(C)c3ccc(C)cc31)C2=O (stereo not given),-7,21*,3,11,/,/,NPY-Y1 ant conf=2;NPY2 antag ctr=8
